# Assay results gathered from unrelated publications.
# pIC50, pKd, pKi: −log10 of the molar value.
# PLEKHA3: PLEKHA3 (Homo sapiens, UniProt Q9HB20)
# ADRA2C: Alpha-2C adrenergic receptor (ADRA2C, Homo sapiens, UniProt P18825)
# Fibroblast growth factor 14: Fibroblast growth factor 14 (Homo sapiens, UniProt Q92915)
Compound,target,assay,measurement,value
CC(C)=CC[C@@H](O)C1=CC(=O)c2c(O)ccc(O)c2C1=O,"Interleukin-6 (IL6, Homo sapiens, UniProt P05231)","binding, BLI",pKd,6.04
CCOc1ccc(C(=O)CC(SCc2ccc(OC)cc2)C(=O)O)cc1 (stereo not drawn),PLEKHA3,"ligand displacement, FP",pKi,4.57
Cc1cc(Oc2ncccc2CN2CCN(c3ccc([N+](=O)[O-])cc3C(F)(F)F)CC2)ccc1-c1c(C)c(=O)[nH]c(=O)n1C,ADRA2C,"ligand displacement, radioligand",pKi,6.40
CCOC(=O)c1cccc(NC(=O)Cn2cc(CO)c3ccccc32)c1,Fibroblast growth factor 14,"binding, SPR",pKd,6.53
CCOc1ccc(C(=O)CC(SCc2ccc(Br)cc2)C(=O)O)cc1 (stereo not drawn),PLEKHA3,"ligand displacement, FP",pKi,4.73
Cc1cc(Oc2ncccc2CN2CCN(Cc3ccc(F)cc3)CC2)ccc1-c1c(C)c(=O)[nH]c(=O)n1C,ADRA2C,"ligand displacement, radioligand",pKi,6.69
O=C(O)c1cc(-c2ccc(-c3cc[nH]n3)cc2)c2ccc(-c3ccc(C(F)(F)F)cc3)cc2c1,ADRA2C,"cell-free assay, radioligand",pKi,5.19
CC(=O)Nc1ccc(S(=O)(=O)N2CCN(CC(O)COc3ccc4ccccc4c3)CC2)cc1 (stereo not drawn),Fibroblast growth factor 14,"binding, SPR",pKd,5.07
CCOc1ccc(C(=O)CC(SCc2ccc(Cl)cc2)C(=O)OC)cc1 (stereo not drawn),PLEKHA3,"ligand displacement, FP",pKi,4.76
Cc1cc(Oc2ncccc2CN2CCN(c3ccccc3)CC2)ccc1-c1c(C)c(=O)[nH]c(=O)n1C,ADRA2C,"ligand displacement, radioligand",pKi,7.94
C[C@H](Cc1ccc(O)c(O)c1)[C@@H](C)Cc1ccc(O)c(O)c1,"pyrD (Pseudomonas aeruginosa, UniProt Q9HZF8)","binding, ITC",pKd,5.12
Cc1cc(Oc2ncccc2CN2CCN(c3ccccc3C#N)CC2)ccc1-c1c(C)c(=O)[nH]c(=O)n1C,ADRA2C,"ligand displacement, radioligand",pKi,7.25
COc1ccc(C(=O)CC(SCc2ccc(Cl)cc2)C(=O)O)cc1 (stereo not drawn),PLEKHA3,"ligand displacement, FP",pKi,4.88
Cc1cc(Oc2ncccc2CN2CCN(C(c3ccccc3)c3ccccc3)CC2)ccc1-c1c(C)c(=O)[nH]c(=O)n1C,ADRA2C,"ligand displacement, radioligand",pKi,6.86
c1coc(-c2n[nH]cc2-c2ccnc3ccccc23)c1,"Mitogen-activated protein kinase 14 (MAPK14, Homo sapiens, UniProt Q16539)","enzyme activity, inhibitor, ADP detection",pIC50,5.74
